Screens: PubChem, Johns Hopkins Ion Channel Center
Kir21 inh = inhibitors of mouse Kir2.1 inward-rectifier potassium channel. B-score at 10 µM. HEK293-Kir2.1, FluxOR thallium flux fluorescence; active compounds read low. P35561. AID 1672. 310,000 tested, 0.85% active;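 active = fluorescence ratio B-score at or below minus 3 SD of library scores, with starting-brightness B-score within 2 SD, cut at about -4.2 in these data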;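 also: channel flux triggered by added potassium and thallium sulfate stimulus; B-score of peak minus minimum fluorescence over baseline after thallium stimulus; more negative B-score means stronger Kir2.1 block with less thallium influx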
KCNQ1 act = human KCNQ1 channel potentiation or activation; P51787; CHO-K1 KCNQ1, thallium flux FluxOR fluorescence; active compounds read high; 310,000 tested, 0.35% active; B-score at 10 µM; AID 2648;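 active = fluorescence ratio B-score, a plate-corrected score, at least three library SD, with initial intensity B-score within 5 SD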
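Medium – assay buffer, equal DMSO in all wells · Material – CHO-K1 cell line with stable KCNQ1 potassium channel expression · Signal – kinetic FluxOR thallium fluorescence, 10-s 1-Hz baseline, 110-s post-stimulus read · Compound – single concentration per compound, DMSO matched to controls · Schedule – 37 °C overnight plating, 90-min dark dye load, 20-min compound pretreatment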
hERG protect = shields human hERG channel from block by proarrhythmic agents. Q12809. CHO-hERG, FluxOR thallium flux, dofetilide IC70 present. activation (rescue from dofetilide block), less the hit threshold, % at 10 µM. 310,000 tested, 0.51% active;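 active = activation above the mean of controls blocked by dofetilide plus 5 SD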;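 also: thallium influx through hERG after potassium depolarization seen as dye fluorescence rise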
KCNQ1 block = inhibitors of human KCNQ1 potassium channel; P51787; CHO-K1 KCNQ1, FluxOR thallium flux fluorescence; active compounds read high; B-score at 10 µM; 310,000 tested, 1.3% active;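 active = compounds whose thallium flux B-score, printed positive for inhibition, exceeds three library SD while starting fluorescence stays within three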;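 also: channel opened by potassium depolarization with thallium stimulus after 20 min compound exposure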
KCNK3 inh = human KCNK3 channel inhibition, primary screen. B-score at 10 µM. CHO-KCNK3 thallium flux, FluxOR fluorescence; active compounds read low. O14649. 340,000 tested, 0.84% active;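 active = B-score under library mean minus 4 SD, starting fluorescence ratio at most library mean plus 5 SD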;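 also: more negative B-score means stronger inhibition of thallium flux through KCNK3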
KCNK9 block = inhibitors of human KCNK9 two-pore domain potassium channel | B-score at 10 µM | Q9NPC2 | HEK293 KCNK9, FluxOR thallium flux fluorescence; active compounds read low | 310,000 tested, 1.2% active;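 active = ratio B-score over 3 SD below the library mean, with starting fluorescence within 5 SD of its mean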;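 also: negative B-score means less thallium flux so channel inhibition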
Of the large screens only hits and unclear results are named; the others gave an inactive call. The list is not random: actives were taken first. Their share in the collection is about 3.7%.

Cc1ccc(C)c(NCC(=O)c2ccc(Cl)cc2)c1	none
Cc1ccc(-n2cc(-c3ccc([N+](=O)[O-])cc3)[nH]c2=S)c(C)c1	hERG protect 7.2
CC(C)CC(=O)NC(NC(=S)Nc1sc2c(c1C#N)CCCC2)C(Cl)(Cl)Cl (centres undefined)	KCNK9 block -7.4
CCc1nc(SCC(=O)Nc2cc(C)ccc2OC)c2c(C)c(C)sc2n1	KCNK9 block -7.7
COc1cccc(C2c3cc4c(cc3OC(N3CCOCC3)C2C)OCO4)c1O (centres undefined)	none (no result: Kir21 inh, KCNQ1 act, hERG protect, KCNQ1 block, KCNK9 block)
COc1ccc(/C=C2\SC(c3ccc(C)cc3)=NC2=O)cc1OC	hERG protect 9.7
CCOc1ccc(C(c2nnnn2C(C)(C)C)N2CCN(C(=O)c3ccco3)CC2)cc1 (centres undefined)	none
O=C(NCCCN1CCCC1=O)Nc1ccc(F)c(Cl)c1	KCNQ1 block 6
CCOc1cc(C(c2c(C)[nH][nH]c2=O)c2c(C)[nH][nH]c2=O)ccc1OCc1ccc([N+](=O)[O-])cc1	Kir21 inh -5.7
CC1CCN(C(=O)C2CCN(S(=O)(=O)c3cc(Cl)ccc3Cl)CC2)CC1	none
CN(Cc1nc2ccccc2c(=O)[nH]1)Cc1nc2ccsc2c(=O)[nH]1	none
Cn1cccc1/C=N\NC(=O)Cc1ccc(Br)c2ccccc12	none
COc1ccc(NC(=O)C2CCN(S(=O)(=O)c3ccc4c(c3)NC(=O)CO4)CC2)cc1	none
O=C(c1cc(S(=O)(=O)N2CCOCC2)ccc1F)N(CCc1ccccc1)Cc1ccccc1	none
Cc1cc(NC(C)c2ccccc2)n2ncc(-c3ccccc3)c2n1 (centres undefined)	none
CN(CC(=O)Nc1ccc(Cl)c(C(F)(F)F)c1)C(=O)c1ccc(S(=O)(=O)N2CCOCC2)cc1	none (no result: Kir21 inh, KCNQ1 act, hERG protect, KCNQ1 block, KCNK9 block)
Cc1cc(C)c2ccc(C)[n+]([O-])c2c1O	KCNQ1 act 8
CCOC(=O)c1cnn(-c2nc(SC)nc3sc4c(c23)CCC4)c1N	KCNK9 block -7.8
CCCNC(=O)COC(=O)c1cc(-c2ccc(OC)cc2)nc2ccccc12	none
COc1ccc(C2C(C(=O)c3cccs3)=C(O)C(=O)N2c2nnc(C)s2)cc1OC (centres undefined)	KCNQ1 block 11
COc1cc(S(=O)(=O)Nc2ccccc2)ccc1N=Cc1c(C)[nH]n(-c2ccc(C)cc2)c1=O	KCNK9 block -9.6 (no result: KCNK3 inh)
CC(C)=CCC/C(C)=C/CC(C)(C)CNCCN1CCNCC1	Kir21 inh -8.2 (no result: KCNK3 inh)
COc1ccccc1C(=O)NNC(=O)C(=O)NCc1ccccc1	KCNQ1 act 7, hERG protect 10
CCCOC1OC(=O)c2c1ccc(OC)c2OC (centres undefined)	none
Clc1ccc(-c2csc(Nc3ccccc3)[n+]2Cc2ccco2)c(Cl)c1	KCNK9 block -7.3
NC(=O)Nc1ccc(C(=O)OCC(=O)N2CCc3ccccc3C2)cc1	none (no result: Kir21 inh, KCNQ1 act, hERG protect, KCNQ1 block, KCNK9 block)
O=C(NCc1ccccc1C(F)(F)F)C1CC(c2cc(C(F)(F)F)cc(C(F)(F)F)c2)=NO1 (centres undefined)	KCNQ1 block 6
CCC1Oc2ccccc2N(CC(=O)NCCN2C(C)CCCC2C)C1=O (centres undefined)	hERG protect 7.2
Cc1cccc(S(=O)(=O)Nc2cccc3c2C(=O)c2ccccc2-3)c1	KCNQ1 act 9
CC(C)CN(C(=O)COc1ccc(C(C)(C)C)cc1)C1CCS(=O)(=O)C1 (centres undefined)	none
CCCNC(=O)Cc1c(C)oc2ccccc12	none
O=C(NCC1CCCCC1)c1cccc(S(=O)(=O)N2CCCC2)c1	none (no result: Kir21 inh, KCNQ1 act, hERG protect, KCNQ1 block, KCNK9 block)
COc1ccc(Cl)cc1NC(=O)COC(=O)CCNS(=O)(=O)c1cccs1	none (no result: Kir21 inh, KCNQ1 act, hERG protect, KCNQ1 block, KCNK9 block)
CC1S/C(=N/N=C/c2ccco2)N(Cc2ccccc2)C1=O (centres undefined)	none
Cn1cnnc1SCC(=O)Nc1ccc(S(N)(=O)=O)cc1	none
CCCn1nc(C(=O)Nc2ccc(-n3cnnn3)cc2)c2ccccc2c1=O	none (no result: Kir21 inh, KCNQ1 act, hERG protect, KCNQ1 block, KCNK9 block)
CCOC(=O)c1cc2c(=O)n3ccccc3nc2n(Cc2ccco2)c1=NC(=O)c1cccc(OC)c1	KCNQ1 block 7
COc1ccc(CNC(=O)CN(Cc2ccccc2F)C(=O)c2csnn2)cc1	none
COC1=CC(=O)C(O)=C(CCCCCCC/C=C/CCCCCCCC2=C(O)C(=O)C=C(OC)C2=O)C1=O	KCNQ1 block 10
Cc1ccc(/C=N/NC(=O)CSc2nc3ccccc3n2Cc2ccccc2)o1	none
CC(C)Oc1ccc(C(CCN)C2CCCCC2)cc1 (centres undefined)	Kir21 inh -8.3
CCOC(=O)c1c(C)[nH]c(C(=O)CN(C)CC(=O)Nc2ccccc2C(F)(F)F)c1C	KCNK3 inh -8.8 (no result: Kir21 inh, KCNQ1 act, hERG protect, KCNQ1 block, KCNK9 block)
N#Cc1ccc(/C=C/C(=O)c2cccnc2)cc1	Kir21 inh -8.99, KCNQ1 block 6
Cc1cc(C)c2sc(N(CCN(C)C)C(=O)c3ccc4ccccc4c3)nc2c1	none
CC(C)c1ccc(/C=C2\NC(=S)N(Cc3cccnc3)C2=O)cc1	none
Cc1ccc(-c2[nH]c(-c3ccc(C(=O)O)cc3)nc2-c2ccccc2)cc1	none
COc1ccc(C2C(C(=O)Nc3cccc(C)n3)c3ccccc3C(=O)N2C)cc1 (centres undefined)	none
Cc1sc(NC(=O)c2ccco2)c(C(c2ccncc2)N2CCOCC2)c1C (centres undefined)	none
COc1ccc(Br)c(/C=N/NC(=O)COc2ccc(-c3ccccc3)cc2)c1	KCNK3 inh -9.2
CC(C)C(=O)NC(Nc1ccccc1F)C(Cl)(Cl)Cl (centres undefined)	Kir21 inh -4.51
COc1ccc(/C=N/Nc2cc(C)nc3c(C)cccc23)cc1	KCNQ1 block 6
CC[C@@H](C(=O)[C@@H](C)[C@@H](O)[C@H](C)CCc1ccc(C)c(O)c1C(=O)O)[C@H]1O[C@](CC)([C@H]2CC[C@](O)(CC)[C@H](C)O2)C[C@@H]1C	KCNQ1 act 76, hERG protect 65
Cc1cc(OCC(=O)OCC(=O)NCc2ccc3c(c2)OCO3)ccc1Cl	none (no result: Kir21 inh, KCNQ1 act, hERG protect, KCNQ1 block, KCNK9 block)
CC(C)=CCc1c(O)cc2c(c1O)C(=O)CC(c1ccccc1)O2 (centres undefined)	none
Cc1ccccc1NC(=O)CN1C(=O)c2ccccc2C1=O	none
CC(C)n1ncc2c(C(=O)NCCOc3ccccc3F)cc(C3CC3)nc21	none (no result: Kir21 inh, KCNQ1 act, hERG protect, KCNQ1 block, KCNK9 block)
Clc1ccc(C2=C3CCCCn4c(-c5ccccc5)c[n+](c43)C2)cc1	KCNQ1 block 7
COc1ccc(N2CCN(S(=O)(=O)CCNC(=O)COc3ccccc3C)CC2)cc1	none
COCCCNC(=O)CSc1nc2ccccc2c(=O)n1CCCN1CCCCC1	none
Nc1cc(OCc2ccccc2)ccc1OCc1ccccc1	none (no result: Kir21 inh, KCNQ1 act, hERG protect, KCNQ1 block, KCNK9 block)
C=C1/C(=C\C=C2/CCC[C@]3(C)[C@@H]([C@H](C)CCCC(C)(C)O)CC[C@@H]23)C[C@@H](O)C[C@@H]1O	KCNQ1 block 7 (no result: KCNK3 inh)
Cn1c(=O)c2c(ncn2CC(=O)N/N=C/C=C/c2ccccc2[N+](=O)[O-])n(C)c1=O	none (no result: KCNK3 inh)
CCCn1nnnc1SCC(=O)Nc1nnc(CC)s1	hERG protect 17
O=C(Cn1c(COc2ccccc2)nc2ccccc21)Nc1cccc(Cl)c1	hERG protect 6.2
S=c1[nH]c(-c2ccccc2)cs1	KCNQ1 act 44, hERG protect 60.6
CCC(C)c1ccc(NC(=O)c2[nH]c(C)c(C(C)=O)c2C)cc1 (centres undefined)	none
